ChEMBL document CHEMBL1135644, “Effect of spermine conjugation on the cytotoxicity and cellular transport of acridine” (J Med Chem, 2002)

Legend:
CHO [1] = assay: Cellular uptake of conjugates in CHO cells at a concentration of 0.5 uM (+/-15% SEM); assay type: functional, cell-based; conditions: Cricetulus griseus
Summary of the method: (§1)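 Conjugates added 24 h after seeding (1 × 10^5 cells/mL, RPMI 1640 with 10% FCS and 2 mM aminoguanidine; proline added for CHO-MG) and left for 24 h. Cells were washed in 0.14 M NaCl, sonicated in 0.2 N HClO4/2 M NaCl and held 16 h at 4 °C. Conjugate in the supernatant was measured by fluorimetry against standards and expressed per mg protein (Folin). Mean of three determinations (±15%).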

CHO-MG [2] = assay: In vitro 50% cell growth inhibition by the compound in CHO-MG cells; assay type: functional, cell-based; conditions: Cricetulus griseus
Summary of the method: (§2)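 CHO or CHO-MG cells were trypsinized and plated singly at 2 × 10^3 cells/mL in RPMI 1640/10% FCS with 2 mM aminoguanidine (proline for CHO-MG). Conjugates were added after overnight incubation, with 48 h exposure. Growth was read by MTT formazan absorbance at 540 nm relative to untreated controls. The value is the concentration giving 25% or 50% growth inhibition.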

CHO-MG [3] = assay: Cellular uptake of conjugates in CHO-MG cells at a concentration of 0.5 uM (+/-15% SEM); assay type: functional, cell-based; conditions: Cricetulus griseus; summary of the method: as §1
L1210 [4] = assay: In vitro 50% cell growth inhibition by the compound in L1210 cells; assay type: functional, cell-based; conditions: Mus musculus
Summary of the method: (§3)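 L1210 cells were seeded at 5 × 10^4 cells/mL with conjugate added at seeding, in medium with 2 mM aminoguanidine, for 48 h exposure. Growth was measured by MTT absorbance at 540 nm relative to untreated controls.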

L1210 [5] = assay: In vitro 50% cell growth inhibition by the compound in L1210 cells with 5 mM DFMO addition; assay type: functional, cell-based; conditions: Mus musculus
Summary of the method: (§4)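 L1210 cells were seeded at 5 × 10^4 cells/mL, and conjugate plus 5 mM DFMO were added at seeding with 2 mM aminoguanidine present. After 48 h, growth was read by MTT at 540 nm relative to DFMO-only controls.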

L1210 [6] = assay: In vitro 25% cell growth inhibition by the compound in L1210 cells; assay type: functional; conditions: Mus musculus; summary of the method: as §3
L1210 [7] = assay: In vitro 25% cell growth inhibition by the compound in L1210 cells with 5 mM DFMO addition; assay type: functional; conditions: Mus musculus; summary of the method: as §4
L1210 [8] = assay: Inhibition of [14C]SPD uptake by the compound in 5 min initial rate transport assay in L1210 cells; assay type: functional, cell-based, Mus musculus
L1210 [9] = assay: Cellular uptake of conjugates in L1210 cells (control) at a concentration of 0.5 uM (+/-15% SEM); assay type: functional, cell-based; conditions: Mus musculus
Summary of the method: (§5)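 L1210 cells were seeded at 2 × 10^5 cells/mL with conjugate added at seeding, in medium containing 2 mM aminoguanidine, and cultured 24 h. Washed cells were extracted in 0.2 N HClO4/2 M NaCl for 16 h at 4 °C. Intracellular conjugate was quantified by fluorimetry and expressed as nmol/mg protein. Mean of three determinations (±15%).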

L1210 [10] = assay: Cellular uptake of conjugates in L1210 cells (control) at a concentration of 1 uM (+/-15% SEM); assay type: functional, cell-based; conditions: Mus musculus; summary of the method: as §5
L1210 [11] = assay: Cellular uptake of conjugates in L1210 cells (control) at a concentration of 2 uM (+/-15% SEM); assay type: functional, cell-based; conditions: Mus musculus; summary of the method: as §5
L1210 [12] = assay: Cellular uptake of conjugates in L1210 cells in presence of 500 uM SPD at a concentration of 0.5 uM (+/-15% SEM); assay type: functional, cell-based; conditions: Mus musculus
Summary of the method: (§6)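 Same as the L1210 uptake assay: seeded at 2 × 10^5 cells/mL, conjugate plus 500 μM spermidine added together at seeding, 24 h exposure. Extraction in HClO4/NaCl, fluorimetric quantitation, normalized to protein. Mean of three determinations (±15%).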

L1210 [13] = assay: Cellular uptake of conjugates in L1210 cells in presence of 500 uM SPD at a concentration of 1 uM (+/-15% SEM); assay type: functional, cell-based; conditions: Mus musculus; summary of the method: as §6
Nucleic Acid = assay: Drug concentration required to produce 50% inhibition of fluorescence bound ethidium to CT-DNA (1.26:1) (+/-SEM 5%); assay type: functional; conditions: Bos taurus
Summary of the method: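 Ethidium displacement: 1 μM CT-DNA with 1.26 μM ethidium bromide; conjugate stock added serially. Fluorescence was read at excitation 546 nm and emission 595 nm. The value is the conjugate concentration cutting DNA-bound ethidium fluorescence by 50%. Mean of three determinations (±5%).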

[14] = Ratio of cellular uptake in CHO cells to that of CHO-MG cells.; assay type: functional
CHO [15] = assay: In vitro 50% cell growth inhibition by the compound in CHO cells; assay type: functional, cell-based; conditions: Cricetulus griseus; summary of the method: as §2
CHO-MG [16] = assay: In vitro 25% cell growth inhibition by the compound in CHO-MG cells; assay type: functional, Cricetulus griseus; conditions: Cricetulus griseus, CHO-MG; read-out: IC25; summary of the method: as §2
CHO-MG [17] = assay: In vitro 25% cell growth inhibition by the compound in CHO-MG cells with 5 mM DFMO addition; assay type: functional; conditions: Cricetulus griseus
Summary of the method: (§7)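 CHO or CHO-MG cells were plated at 2 × 10^3 cells/mL and incubated overnight. Conjugates and 5 mM DFMO were then added together, with 2 mM aminoguanidine present, for 48 h. MTT absorbance at 540 nm was expressed relative to DFMO-treated controls. The value is the concentration inhibiting growth 25% or 50%.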

CHO-MG [18] = assay: In vitro 50% cell growth inhibition by the compound in CHO-MG cells with 5 mM DFMO addition; assay type: functional, cell-based; conditions: Cricetulus griseus; summary of the method: as §7
CHO [19] = assay: In vitro 50% cell growth inhibition by the co mpound in CHO cells with 5 mM DFMO addition; assay type: functional, cell-based; conditions: Cricetulus griseus; summary of the method: as §7
CHO [20] = assay: In vitro 25% cell growth inhibition by the compound in CHO cells; assay type: functional; conditions: Cricetulus griseus; summary of the method: as §2
CHO [21] = assay: In vitro 25% cell growth inhibition by the compound in CHO cells with 5 mM DFMO addition; assay type: functional; conditions: Cricetulus griseus; summary of the method: as §7
L1210 [22] = assay: Cellular uptake of conjugates in L1210 cells in presence of 500 uM SPD at a concentration of 2 uM (+/-15% SEM); assay type: functional, cell-based; conditions: Mus musculus; summary of the method: as §6
L1210 [23] = assay: Cellular uptake of conjugates in L1210 cells pretreated with 5 mM DFMO at a concentration of 0.5 uM (+/-15% SEM); assay type: functional, cell-based; conditions: Mus musculus
Summary of the method: (§8)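 L1210 cells were seeded at 10^5 cells/mL in medium with 5 mM DFMO, and conjugates were added 24 h later. Cells were harvested after a further 24 h, extracted in 0.2 N HClO4/2 M NaCl and assayed by fluorimetry, expressed per mg protein. Mean of three determinations (±15%).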

L1210 [24] = assay: Cellular uptake of conjugates in L1210 cells pretreated with 5 mM DFMO at a concentration of 1 uM (+/-15% SEM); assay type: functional, cell-based; conditions: Mus musculus; summary of the method: as §8
L1210 [25] = assay: Cellular uptake of conjugates in L1210 cells pretreated with 5 mM DFMO at a concentration of 2 uM (+/-15% SEM); assay type: functional, cell-based; conditions: Mus musculus; summary of the method: as §8
CHO [26] = assay: Cellular uptake of conjugates in CHO cells at a concentration of 1.25 uM (+/-15% SEM); assay type: functional, cell-based; conditions: Cricetulus griseus; summary of the method: as §1
CHO [27] = assay: Cellular uptake of conjugates in CHO cells at a concentration of 10 uM (+/-15% SEM); assay type: functional, cell-based; conditions: Cricetulus griseus; summary of the method: as §1
CHO-MG [28] = assay: Cellular uptake of conjugates in CHO-MG cells at a concentration of 10 uM (+/-15% SEM); assay type: functional, cell-based; conditions: Cricetulus griseus; summary of the method: as §1
L1210 [29] = assay: Cellular uptake of conjugates in L1210 cells (control) at a concentration of 10 uM (+/-15% SEM); assay type: functional, cell-based; conditions: Mus musculus; summary of the method: as §5
L1210 [30] = assay: Cellular uptake of conjugates in L1210 cells pretreated with 5 mM DFMO at a concentration of 10 uM (+/-15% SEM); assay type: functional, cell-based; conditions: Mus musculus; summary of the method: as §8
CHO-MG [31] = assay: Cellular uptake of conjugates in CHO-MG cells at a concentration of 1.25 uM (+/-15% SEM); assay type: functional, cell-based; summary of the method: as §1
[32] = Ratio of cellular uptake in CHO cells to that of CHO-MG cells at 1.25 uM; assay type: functional
[33] = Ratio of cellular uptake in CHO cells to that of CHO-MG cells at 10 uM; assay type: functional

SMILES | Uptake (nM (mg of protein)-1) (CHO [1]) | IC50 (CHO-MG [2]) [µM] | Uptake (nM (mg of protein)-1) (CHO-MG [3]) | IC50 (L1210 [4]) [µM] | IC50 (L1210 [5]) [µM] | IC25 (L1210 [6]) [µM] | IC25 (L1210 [7]) [µM] | Ki (L1210 [8]) [µM] | Uptake (nM (mg of protein)-1) (L1210 [9]) | Uptake (nM (mg of protein)-1) (L1210 [10]) | Uptake (nM (mg of protein)-1) (L1210 [11]) | Uptake (nM (mg of protein)-1) (L1210 [12]) | Uptake (nM (mg of protein)-1) (L1210 [13]) | Concentration for 50% ethidium displacement from DNA (C50) (Nucleic Acid) [nM] | Ratio [14] | IC50 (CHO [15]) [µM] | further results
Cl.NCCCNCCCCNCCCNCCCCN=c1c2ccccc2[nH]c2ccccc12 | 0.081 | 7.2 | 0.026 | 2.3 | 0.6 | 1.1 | 0.16 | 0.083 | 0.193 | 0.362 | 0.491 | 0.094 | 0.28 | 110 | 3.1 | 2.3 | 
Cl.NCCCNCCCCNCCCNCCCNc1c2ccccc2nc2ccccc12 | 0.167 | 6.1 | 0.054 | 2.8 | 0.9 | 1.4 | 0.14 | 0.129 | 0.186 | 0.307 | 0.717 | 0.053 | 0.188 | 110 | 3.1 | 2.3 | IC25 (CHO-MG [16]): 1.8 µM; IC25 (CHO-MG [17]): 2.5 µM; IC50 (CHO-MG [18]): 7.3 µM; IC50 (CHO [19]): 1.3 µM; IC25 (CHO [20]): 0.9 µM; IC25 (CHO [21]): 0.32 µM; Uptake (nM (mg of protein)-1) (L1210 [22]): 0.553; Uptake (nM (mg of protein)-1) (L1210 [23]): 0.496; Uptake (nM (mg of protein)-1) (L1210 [24]): 0.728; Uptake (nM (mg of protein)-1) (L1210 [25]): 1.58
Cl.NCCCNCCCCNCCCNCCCCNC(=O)c1c2ccccc2nc2ccccc12 |  | 21 |  | 18 | 2.2 | 10 | 0.16 | 0.083 |  |  |  |  |  | 120 |  | 17 | Uptake (nM (mg of protein)-1) (CHO [26]): 0.018; Uptake (nM (mg of protein)-1) (CHO [27]): 0.183; Uptake (nM (mg of protein)-1) (CHO-MG [28]): 0.172; Uptake (nM (mg of protein)-1) (L1210 [29]): 0.561; Uptake (nM (mg of protein)-1) (L1210 [30]): 0.85; Uptake (nM (mg of protein)-1) (CHO-MG [31]): 0.013; Ratio [32]: 1.4; Ratio [33]: 1.1
